In paper PMC12827892 (Acta Pharmaceutica Sinica. B, 2025):
Where two headings read alike, the source gives them in different places.

Experiments:
USP8 = molecular target: T1, USP8 (Homo sapiens, UniProt P40818); experiment: DUB enzymatic assay; type: biochemical; details: 10 μmol/L
T1 sequence (P40818 1-1118): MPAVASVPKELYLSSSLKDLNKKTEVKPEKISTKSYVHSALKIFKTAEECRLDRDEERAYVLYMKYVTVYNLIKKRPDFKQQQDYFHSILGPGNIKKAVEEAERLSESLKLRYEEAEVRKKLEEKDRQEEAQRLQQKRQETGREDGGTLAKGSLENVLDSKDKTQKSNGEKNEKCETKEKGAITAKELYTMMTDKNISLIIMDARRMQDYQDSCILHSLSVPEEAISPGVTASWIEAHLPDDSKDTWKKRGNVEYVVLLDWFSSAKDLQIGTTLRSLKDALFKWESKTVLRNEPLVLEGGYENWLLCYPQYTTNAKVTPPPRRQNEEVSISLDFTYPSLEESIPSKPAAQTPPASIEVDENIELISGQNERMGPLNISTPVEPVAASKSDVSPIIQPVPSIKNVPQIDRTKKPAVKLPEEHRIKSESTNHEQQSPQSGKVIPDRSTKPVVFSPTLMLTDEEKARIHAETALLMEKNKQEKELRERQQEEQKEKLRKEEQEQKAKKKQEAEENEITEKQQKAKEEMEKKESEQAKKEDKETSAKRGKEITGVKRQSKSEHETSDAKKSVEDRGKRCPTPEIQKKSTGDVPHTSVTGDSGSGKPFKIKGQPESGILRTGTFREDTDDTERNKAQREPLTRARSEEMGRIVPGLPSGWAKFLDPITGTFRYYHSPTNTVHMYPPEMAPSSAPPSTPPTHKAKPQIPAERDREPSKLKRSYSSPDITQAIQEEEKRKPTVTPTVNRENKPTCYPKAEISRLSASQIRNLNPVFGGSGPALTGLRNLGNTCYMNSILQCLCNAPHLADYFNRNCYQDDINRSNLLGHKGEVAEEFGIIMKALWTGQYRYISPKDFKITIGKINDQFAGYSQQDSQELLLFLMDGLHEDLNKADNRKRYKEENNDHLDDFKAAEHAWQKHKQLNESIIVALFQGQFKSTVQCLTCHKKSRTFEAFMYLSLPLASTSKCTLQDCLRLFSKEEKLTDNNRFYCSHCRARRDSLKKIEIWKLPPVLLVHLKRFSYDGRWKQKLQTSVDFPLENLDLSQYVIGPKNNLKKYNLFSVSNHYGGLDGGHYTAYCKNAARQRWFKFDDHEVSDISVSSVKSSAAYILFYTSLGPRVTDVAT

OC43 = type: cell-based, HCoV-OC43; details: Huh7 hepatocytes, 0.1 MOI
SARS-CoV-2 [1] = type: in vivo, K18-hACE2 transgenic mice; details: ip, BID; for Weight loss in infected mice: five days; for SARS-CoV-2 viral loads in the lungs: Day 6, RT-PCR and IHC
SARS-CoV-2 Nsp3^179−1329 = SARS-CoV-2 Nsp3^179−1329 (Severe acute respiratory syndrome coronavirus 2, UniProt P0DTD1); experiment: Nsp3 DUB activity, Rho-110 cleavage assay; type: biochemical
229E = type: cell-based, HCoV-229E
[2] = tested on: phosphorylation levels of RIPK1 Ser166; type: cell-based; details: mouse airway organoids
UCHL1 = molecular target: T2, UCHL1 (Homo sapiens, UniProt P09936); experiment: DUB enzymatic assay; type: biochemical; details: 10 μmol/L
T2 sequence (P09936 1-223): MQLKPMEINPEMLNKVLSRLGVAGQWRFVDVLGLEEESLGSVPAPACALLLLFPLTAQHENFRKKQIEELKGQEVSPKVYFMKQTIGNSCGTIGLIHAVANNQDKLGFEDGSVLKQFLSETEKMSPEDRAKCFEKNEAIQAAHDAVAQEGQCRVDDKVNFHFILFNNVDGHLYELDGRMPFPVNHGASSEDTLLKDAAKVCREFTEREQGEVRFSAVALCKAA

[3] = tested on: expression levels of ACE2; type: cell-based; details: mouse airway organoids
OTULIN = OTULIN (Homo sapiens, UniProt Q96BN8); experiment: DUB enzymatic assay; type: biochemical; details: 10 μmol/L
Sequence of OTULIN (Q96BN8 whole entry, species assumed): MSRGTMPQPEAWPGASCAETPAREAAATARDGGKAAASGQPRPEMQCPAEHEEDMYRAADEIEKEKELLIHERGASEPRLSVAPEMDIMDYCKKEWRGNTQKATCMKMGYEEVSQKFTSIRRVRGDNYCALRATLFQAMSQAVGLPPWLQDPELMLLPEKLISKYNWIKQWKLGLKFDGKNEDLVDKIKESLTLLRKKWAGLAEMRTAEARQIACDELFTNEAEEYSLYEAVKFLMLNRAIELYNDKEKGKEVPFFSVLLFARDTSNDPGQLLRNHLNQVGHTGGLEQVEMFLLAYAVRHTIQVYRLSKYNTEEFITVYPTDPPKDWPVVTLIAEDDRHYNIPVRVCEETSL

USP7 = USP7 (Homo sapiens, UniProt Q93009); experiment: DUB enzymatic assay; type: biochemical; details: 10 μmol/L
Sequence of USP7 (Q93009 whole entry, species assumed): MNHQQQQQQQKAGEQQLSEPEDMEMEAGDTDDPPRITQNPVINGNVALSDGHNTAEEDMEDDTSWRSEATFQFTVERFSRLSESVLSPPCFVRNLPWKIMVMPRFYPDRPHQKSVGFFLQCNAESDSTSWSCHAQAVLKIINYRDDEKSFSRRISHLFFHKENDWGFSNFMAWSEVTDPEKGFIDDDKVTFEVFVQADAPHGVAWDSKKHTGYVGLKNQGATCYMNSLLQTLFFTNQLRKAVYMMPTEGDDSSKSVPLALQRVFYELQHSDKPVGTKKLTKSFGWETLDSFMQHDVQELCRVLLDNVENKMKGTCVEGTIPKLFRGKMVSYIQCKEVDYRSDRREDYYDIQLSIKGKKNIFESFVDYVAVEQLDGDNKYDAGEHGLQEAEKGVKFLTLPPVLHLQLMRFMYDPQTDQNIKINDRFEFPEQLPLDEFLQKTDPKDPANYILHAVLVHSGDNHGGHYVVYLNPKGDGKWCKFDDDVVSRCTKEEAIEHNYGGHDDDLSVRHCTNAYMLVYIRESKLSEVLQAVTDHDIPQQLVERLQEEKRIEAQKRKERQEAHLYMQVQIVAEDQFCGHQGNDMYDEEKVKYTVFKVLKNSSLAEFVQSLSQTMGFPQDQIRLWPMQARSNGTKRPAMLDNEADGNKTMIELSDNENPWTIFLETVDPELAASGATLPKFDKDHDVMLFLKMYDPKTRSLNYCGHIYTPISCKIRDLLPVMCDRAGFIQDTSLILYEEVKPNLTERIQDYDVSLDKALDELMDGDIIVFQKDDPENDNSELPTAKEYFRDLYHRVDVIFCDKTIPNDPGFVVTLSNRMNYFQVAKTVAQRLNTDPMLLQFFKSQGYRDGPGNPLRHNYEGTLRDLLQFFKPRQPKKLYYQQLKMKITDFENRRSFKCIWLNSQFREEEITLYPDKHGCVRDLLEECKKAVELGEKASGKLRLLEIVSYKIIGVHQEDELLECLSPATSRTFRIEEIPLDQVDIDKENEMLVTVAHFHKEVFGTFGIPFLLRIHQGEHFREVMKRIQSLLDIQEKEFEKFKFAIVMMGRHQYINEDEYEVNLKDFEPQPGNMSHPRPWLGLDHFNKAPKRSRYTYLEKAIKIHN

[4] = Stability in mouse liver microsomes; type: in vitro ADME; details: compared to 2
Nsp3179-1329 proteins = Nsp3179-1329 proteins (Severe acute respiratory syndrome coronavirus 2, UniProt P0DTD1); set-up: species or system SARS-CoV-2; details: incubation with compound, SEC
OTUB1 = OTUB1 (Homo sapiens, UniProt Q96FW1); experiment: DUB enzymatic assay; type: biochemical; details: 10 μmol/L
Sequence of OTUB1 (Q96FW1 whole entry, species assumed): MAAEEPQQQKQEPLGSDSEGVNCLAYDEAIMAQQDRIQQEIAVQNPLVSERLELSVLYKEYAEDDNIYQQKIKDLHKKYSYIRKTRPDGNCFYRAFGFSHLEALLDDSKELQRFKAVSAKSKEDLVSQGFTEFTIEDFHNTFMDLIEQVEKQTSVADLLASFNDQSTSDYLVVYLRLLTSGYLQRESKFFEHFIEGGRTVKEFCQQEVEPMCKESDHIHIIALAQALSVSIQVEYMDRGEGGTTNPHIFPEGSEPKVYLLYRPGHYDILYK

USP14 = USP14 (Homo sapiens, UniProt P54578); experiment: DUB enzymatic assay; type: biochemical; details: 10 μmol/L
Sequence of USP14 (P54578 whole entry, species assumed): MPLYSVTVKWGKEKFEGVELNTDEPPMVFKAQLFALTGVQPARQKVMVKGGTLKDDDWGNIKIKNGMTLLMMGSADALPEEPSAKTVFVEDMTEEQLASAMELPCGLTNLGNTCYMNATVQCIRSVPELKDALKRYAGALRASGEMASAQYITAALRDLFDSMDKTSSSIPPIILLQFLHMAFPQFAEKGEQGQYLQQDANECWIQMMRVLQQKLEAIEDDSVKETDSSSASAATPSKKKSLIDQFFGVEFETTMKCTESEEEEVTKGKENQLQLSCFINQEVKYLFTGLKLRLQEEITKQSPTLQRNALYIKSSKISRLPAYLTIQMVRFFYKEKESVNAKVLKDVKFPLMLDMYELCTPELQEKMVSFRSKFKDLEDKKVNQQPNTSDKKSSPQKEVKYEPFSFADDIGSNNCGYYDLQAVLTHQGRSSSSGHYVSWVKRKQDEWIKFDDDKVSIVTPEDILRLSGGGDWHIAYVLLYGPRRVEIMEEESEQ

[5] = Pharmacokinetic studies in mice; type: in vivo, male ICR mice
How it was run: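 Test compound was formulated in 10% (v/v) dimethylacetamide and 10% (w/v) Solutol HS 15 in normal saline. It was given to male ICR mice by tail-vein iv (1 mpk) or ip (10 mpk). Plasma from centrifuged whole blood was diluted in acetonitrile with internal standard. Brain was taken into PBS/acetonitrile (1:8) with internal standard and homogenised (30 Hz, 10 min). Samples were centrifuged (4 °C, 14,000 rpm, 10 min) and analysed by LC-MS/MS.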

SARS-CoV-2 [6] = type: cell-based; details: 4 μmol/L
SARS-CoV-2 [7] = experiment: SARS-CoV-2 replication in hACE2-HeLa cells; type: cell-based; details: 10 μmol/L
cytokine secretion = type: cell-based, mouse; details: single agent
[8] = tested on: panel of over 300 wild-type human kinases; experiment: KINOMEscan kinase selectivity profile; type: binding; details: 1 μmol/L

C[C@H](c1cccc2ccccc12)N1CCC(C(=O)NCc2cccc(-c3cn(Cc4nnc5c(F)cccn45)nn3)c2)CC1 [SHY1643, (R)-N-(3-(1-((8-Fluoro-[1,2,4]triazolo[4,3-a]pyridin-3-yl)methyl)-1H-1,2,3-triazol-4-yl)benzyl)-1-(1-(naphthalen-1-yl)ethyl)piperidine-4-carboxamide]
Inhibitory effect on USP8 (USP8): no significant inhibitory effects | Antiviral activity against OC43 (OC43): robust antiviral activity | Weight loss in infected mice (SARS-CoV-2 [1]; 10 mpk): significantly slowed the weight loss | SARS-CoV-2 viral loads in the lungs (SARS-CoV-2 [1]; 10 mpk): effectively reduced viral loads in the lungs | IC50 (SARS-CoV-2 Nsp3^179−1329): 28 nM | Antiviral activity against 229E (229E): robust antiviral activity | Phosphorylation levels of RIPK1 Ser166 following viral infection [2]: did not affect | Inhibitory effect on UCHL1 (UCHL1): no significant inhibitory effects | Expression levels of ACE2 [3]: did not affect | Inhibitory effect on OTULIN (OTULIN): no significant inhibitory effects | Inhibitory effect on USP7 (USP7): no significant inhibitory effects | Metabolic stability in mouse microsomes [4]: markedly improved metabolic stability compared to 2 | Dimerization of Nsp3 protein (Nsp3179-1329 proteins): could induce dimerization of Nsp3 protein | Inhibitory effect on OTUB1 (OTUB1): no significant inhibitory effects | Inhibitory effect on USP14 (USP14): no significant inhibitory effects

[2H]c1c([2H])c([C@]2([2H])CCCN2C(=O)C(C)(C)Oc2ccc3cn[nH]c3c2)c([2H])c([2H])c1C([2H])([2H])[2H] [QY1892, (S)-2-((1H-Indazol-6-yl)oxy)-2-methyl-1-(2-(4-(methyl-d3)phenyl-2,3,5,6-d4)pyrrolidin-1-yl-2-d)propan-1-one]
Brain distribution post-administration [5]: significant brain distribution | Weight loss in infected mice (SARS-CoV-2 [1]; 5 mpk): significantly slowed the weight loss | SARS-CoV-2 viral loads in the lungs (SARS-CoV-2 [1]; 5 mpk): effectively reduced viral loads in the lungs | Viral replication in mouse airway organoids (SARS-CoV-2 [6]): effectively suppressed the viral replication | Phosphorylation levels of RIPK1 Ser166 following viral infection [2]: significantly reduced | Effects against SARS-CoV-2 in ACE2-HeLa cells (SARS-CoV-2 [7]): neither QY1892 nor DNL758 exhibited detectable effects | Expression levels of ACE2 [3]: significantly reduced | Cytokine secretion from the organoids upon viral infection (cytokine secretion): significantly more effective than SHY1643 | Kinase selectivity across the kinome [8]: no significant off-target activity observed across the kinome

CN1C(=O)[C@@H](NC(=O)c2nnc(Cc3ccccc3)[nH]2)COc2cccnc21 [DNL758, reference compound]
Effects against SARS-CoV-2 in ACE2-HeLa cells (SARS-CoV-2 [7]): neither QY1892 nor DNL758 exhibited detectable effects
